This note sets out measurements from ChEMBL document CHEMBL3102843, “Synthesis and antifungal activity of substituted 2,4,6-pyrimidinetrione carbaldehyde hydrazones” (Bioorg Med Chem, 2014).

Converted amounts (≈) assume the structure as drawn. The source made the active and inactive calls. No rule for the calls is given here.

Usually MIC80 stands for an inhibitory concentration at the 80% level, which refers to growth in some studies and to a panel of isolates in others.

The test system of one assay is Nakaseomyces glabratus. Put plainly: Antifungal activity against Candida glabrata ATCC 48435 after 48 to 72 hrs by broth microdilution method. It is filed as functional. In a few lines: (§1)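 Broth microdilution per NCCLS. Organisms were subcultured on Sabouraud agar. Inoculum was 5–7 colonies from YM agar in sterile water, adjusted to 0.5 McFarland at 530 nm (1–5×10⁶ cells/mL stock), held 30 min at RT, then diluted 1:50 in HEPES-buffered RPMI 1640. DMSO stocks were twofold-diluted, with final DMSO ≤1%. Plates ran 48–72 h at 35 °C, humid. MIC is the lowest concentration giving ≥80% growth reduction vs drug-free wells, scored visually. Fluconazole or amphotericin B ran as drug control.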

The subject of another assay is Candida albicans. Kind of assay: Antifungal activity against Candida albicans ATCC 10231 after 48 to 72 hrs by broth microdilution method. It is filed as functional. In a few lines:
as §1
In general terms: In broth dilution the organism is exposed to a series of concentrations in liquid medium.

As to `COc1ccc(/N=C(\C)C2C(=O)N(C)C(=O)N(C)C2=O)cc1`, the MIC80 entry in the assay with Nakaseomyces glabratus and in the assay with Candida albicans was “inactive” each time.
As for `C/C(=N\Nc1ccc([N+](=O)[O-])cc1)C1C(=O)NC(=O)N(c2ccccc2)C1=O` (stereo not drawn), the values for the MIC80 with Nakaseomyces glabratus and against Candida albicans were 16 µg/mL (≈ 42 µM) and 31.5 µg/mL (≈ 82.6 µM), respectively.
As to `C/C(=N\c1ccc(O)cc1)C1C(=O)NC(=O)NC1=O`, the MIC80 entry in the assay with Nakaseomyces glabratus and in the assay on Candida albicans was “inactive” each time.
`C/C(=N\c1ccccc1)C1C(=O)N(C)C(=O)N(C)C1=O`: the MIC80 result in the assay with Nakaseomyces glabratus and in the assay with Candida albicans was “inactive” each time.
Turning to `C/C(=N\N)C1C(=O)NC(=O)NC1=O`, the MIC80 entry with Nakaseomyces glabratus and in the assay with Candida albicans was “inactive” each time.
Turning to `O=C1NC(=O)C(/C=N/Nc2ccc([N+](=O)[O-])cc2[N+](=O)[O-])C(=O)N1`, the MIC80 against Nakaseomyces glabratus came to 125 µg/mL (≈ 372 µM). The MIC80 result with Candida albicans is “inactive”.
For `CN1C(=O)C(/C=N/c2ccccc2)C(=O)N(C)C1=O`, the MIC80 entry with Nakaseomyces glabratus and in the assay on Candida albicans was “inactive” each time.
In the case of `C/C(=N\c1ccc(O)cc1)C1C(=O)N(C)C(=O)N(C)C1=O`, the MIC80 result in the assay on Nakaseomyces glabratus and with Candida albicans was “inactive” in each case.
For `O=C1NC(=O)C(/C=N/c2ccc([N+](=O)[O-])cc2)C(=O)N1`, the MIC80 entry with Nakaseomyces glabratus and in the assay with Candida albicans was “inactive” in each case.
Take `COc1ccc(C(=O)N/N=C(\C)C2C(=O)NC(=O)NC2=O)cc1`: the MIC80 result with Nakaseomyces glabratus and with Candida albicans was “inactive” each time.
Regarding `C/C(=N\c1ccncc1)C1C(=O)N(C)C(=O)N(C)C1=O`, the MIC80 entry in the assay on Nakaseomyces glabratus and with Candida albicans was “inactive” throughout.
`O=C1NC(=O)C(/C=N/NC(=O)c2ccccc2)C(=O)N1`: the MIC80 entry with Nakaseomyces glabratus and with Candida albicans was “inactive” in each case.
On to `O=C1NC(=O)C(=Cc2ccoc2)C(=O)N1`, for which the MIC80 result in the assay with Nakaseomyces glabratus and in the assay with Candida albicans was “inactive” each time.
On to `CN1C(=O)C(/C=N/c2ccc(O)cc2)C(=O)N(C)C1=O`, for which the MIC80 entry in the assay with Nakaseomyces glabratus and in the assay on Candida albicans was “inactive” each time.
Regarding `O=C1NC(=O)C(=Cc2ccco2)C(=O)N1`, the MIC80 entry in the assay on Nakaseomyces glabratus and with Candida albicans was “inactive” each time.
On to `O=C1NC(=O)C(=Cc2cccc3ccccc23)C(=O)N1`, for which, in the assay with Nakaseomyces glabratus, the MIC80 result was “inactive”. The MIC80 in the assay with Candida albicans came to 125 µg/mL (≈ 469 µM).
For `CN1C(=O)C(/C=N/c2cccc(O)c2)C(=O)N(C)C1=O`, the MIC80 result in the assay with Nakaseomyces glabratus and with Candida albicans was “inactive” each time.
Take `C/C(=N\c1ccccc1)C1C(=O)NC(=O)NC1=O`: the MIC80 entry in the assay with Nakaseomyces glabratus and with Candida albicans was “inactive” throughout.
Take `O=C1NC(=O)C(=C/C=C/c2ccccc2)C(=O)N1`: the MIC80 entry in the assay with Nakaseomyces glabratus was “inactive”. In the assay with Candida albicans, this compound showed an MIC80 of 62 µg/mL (≈ 256 µM).
Consider `O=C1NC(=O)C(=Cc2ccc(O)cc2)C(=O)N1`, for which the MIC80 result in the assay on Nakaseomyces glabratus and with Candida albicans was “inactive” each time.
For `C/C(=N\CCCCCC(=O)O)C1C(=O)NC(=O)NC1=O`, the MIC80 result with Nakaseomyces glabratus and with Candida albicans was “inactive” throughout.
For `COC(=O)N/N=C(\C)C1C(=O)N(C)C(=O)N(C)C1=O`, the MIC80 entry in the assay with Nakaseomyces glabratus and in the assay with Candida albicans was “inactive” each time.
`O=C1NC(=O)C(/C=N/c2ccccn2)C(=O)N1`: the MIC80 result in the assay on Nakaseomyces glabratus and with Candida albicans was “inactive” throughout.
For the compound `O=C1NC(=O)C(/C=N/c2ccncc2)C(=O)N1`, the MIC80 entry in the assay on Nakaseomyces glabratus and in the assay on Candida albicans was “inactive” throughout.
Regarding `CN(C)c1ccc(C=C2C(=O)NC(=O)NC2=O)cc1`, the MIC80 result in the assay with Nakaseomyces glabratus was “inactive”. This compound also returned an MIC80 with Candida albicans of 62 µg/mL (≈ 239 µM).
As for `O=C1NC(=O)C(=Cc2ccccc2)C(=O)N1`, the MIC80 entry in the assay on Nakaseomyces glabratus and in the assay on Candida albicans was “inactive” in each case.
With `COc1ccc(C=C2C(=O)N(C)C(=O)N(C)C2=O)c(OC)c1OC`, the MIC80 entry in the assay with Nakaseomyces glabratus and in the assay with Candida albicans was “inactive” in each case.
For `O=C1NC(=O)C(/C=N/NS(=O)(=O)c2ccccc2)C(=O)N1`, the MIC80 entry in the assay with Nakaseomyces glabratus and with Candida albicans was “inactive” in each case.
For `CN1C(=O)C(/C=N/c2ccc(-c3ccccc3)cc2)C(=O)N(C)C1=O`, the MIC80 entry with Nakaseomyces glabratus and with Candida albicans was “inactive” throughout.
As to `C/C(=N\Nc1ccc([N+](=O)[O-])cc1[N+](=O)[O-])C1C(=O)N(C)C(=O)N(C)C1=O`, the MIC80 result in the assay with Nakaseomyces glabratus and in the assay with Candida albicans was “inactive” each time.
Consider `CN1C(=O)C(/C=N/NC(=O)c2ccccc2)C(=O)N(C)C1=O`, for which the MIC80 entry in the assay with Nakaseomyces glabratus and with Candida albicans was “inactive” throughout.
For `C/C(=N\c1ccncc1)C1C(=O)NC(=O)NC1=O`, the MIC80 result in the assay with Nakaseomyces glabratus and in the assay on Candida albicans was “inactive” each time.
As for `COc1ccc(C(=O)N/N=C(\C)C2C(=O)N(C)C(=O)N(C)C2=O)cc1`, the MIC80 result in the assay with Nakaseomyces glabratus and with Candida albicans was “inactive” each time.
Turning to `CN1C(=O)C(/C=N/c2ccc([N+](=O)[O-])cc2)C(=O)N(C)C1=O`, the MIC80 result with Nakaseomyces glabratus and in the assay on Candida albicans was “inactive” throughout.
As to `CN1C(=O)C(=Cc2ccc(N(C)C)cc2)C(=O)N(C)C1=O`, the MIC80 result with Nakaseomyces glabratus and in the assay on Candida albicans was “inactive” in each case.
For the compound `O=C1NC(=O)C(/C(=N/Nc2ccc([N+](=O)[O-])cc2[N+](=O)[O-])c2ccccc2)C(=O)N1`, the MIC80 result with Nakaseomyces glabratus and in the assay with Candida albicans was “inactive” each time.
Consider `COc1ccc(/N=C/C2C(=O)N(C)C(=O)N(C)C2=O)cc1`, for which the MIC80 result in the assay on Nakaseomyces glabratus and in the assay on Candida albicans was “inactive” each time.
Take `C/C(=N\NC(=O)c1ccccc1)C1C(=O)NC(=O)NC1=O`: the MIC80 entry in the assay on Nakaseomyces glabratus and in the assay on Candida albicans was “inactive” in each case.
With `CN1C(=O)C(/C=N/C2N=NN=N2)C(=O)N(C)C1=O`, the MIC80 result with Nakaseomyces glabratus and with Candida albicans was “inactive” in each case.
Take `O=C1NC(=O)C(=Cc2ccc3ccccc3c2)C(=O)N1`: the MIC80 result with Nakaseomyces glabratus was “inactive”. Moreover, the MIC80 with Candida albicans was determined as 125 µg/mL (≈ 469 µM).
Take `CN1C(=O)C(/C(=N/Nc2ccc(C(=O)O)cc2)c2ccccc2)C(=O)N(C)C1=O`: the MIC80 result in the assay with Nakaseomyces glabratus and in the assay on Candida albicans was “inactive” in each case.
In the case of `COC(=O)N/N=C(\c1ccc(O)cc1)C1C(=O)N(C)C(=O)N(C)C1=O`, the MIC80 result in the assay on Nakaseomyces glabratus and in the assay on Candida albicans was “inactive” each time.
With `O=C1NC(=O)C(/C=N/c2ccc(O)cc2)C(=O)N1`, the MIC80 entry with Nakaseomyces glabratus and in the assay on Candida albicans was “inactive” each time.
Consider `O=C1NC(=O)C(/C=N/c2ccc(-c3ccccc3)cc2)C(=O)N1`, for which the MIC80 entry in the assay with Nakaseomyces glabratus and in the assay with Candida albicans was “inactive” in each case.
Turning to `COC(=O)N/N=C/C1C(=O)NC(=O)NC1=O`, the MIC80 entry in the assay with Nakaseomyces glabratus and in the assay on Candida albicans was “inactive” each time.
For the compound `C/C(=N\Nc1ccccc1)C1C(=O)NC(=O)NC1=O`, the MIC80 against Nakaseomyces glabratus and in the assay with Candida albicans was 2 µg/mL (≈ 7.68 µM) each time.
`COc1ccc(/C(=N\CCCCCC(=O)O)C2C(=O)NC(=O)NC2=O)cc1`: the MIC80 entry in the assay with Nakaseomyces glabratus and in the assay on Candida albicans was “inactive” in each case.
For `O=C1NC(=O)C(/C=N/Nc2ccccc2)C(=O)N1`, the MIC80 amounted to 2 µg/mL (≈ 8.12 µM) in the assay with Nakaseomyces glabratus and 4 µg/mL (≈ 16.2 µM) with Candida albicans.
As for `COc1ccc(/N=C/C2C(=O)NC(=O)NC2=O)cc1`, the MIC80 entry in the assay on Nakaseomyces glabratus and in the assay with Candida albicans was “inactive” each time.
As to `CN1C(=O)C(/C=N/c2nnc[nH]2)C(=O)N(C)C1=O`, the MIC80 entry in the assay on Nakaseomyces glabratus and with Candida albicans was “inactive” in each case.
For `C/C(=N\NC(=O)c1ccc([N+](=O)[O-])cc1)C1C(=O)N(C)C(=O)N(C)C1=O`, the MIC80 entry with Nakaseomyces glabratus and in the assay with Candida albicans was “inactive” throughout.
With `CN1C(=O)C(=Cc2ccc(O)cc2O)C(=O)N(C)C1=O`, in the assay on Nakaseomyces glabratus, the MIC80 stood at 2 µg/mL (≈ 7.24 µM). Also, the MIC80 entry with Candida albicans is “inactive”.
For `C/C(=N\N)C1C(=O)N(C)C(=O)N(C)C1=O`, the MIC80 entry in the assay with Nakaseomyces glabratus and with Candida albicans was “inactive” in each case.
With `O=C1NC(=O)C(/C=N/c2cccc(O)c2)C(=O)N1`, the MIC80 result in the assay with Nakaseomyces glabratus and in the assay with Candida albicans was “inactive” throughout.
Take `O=C1NC(=O)N(c2ccccc2)C(=O)C1/C(=N/Nc1ccc([N+](=O)[O-])cc1[N+](=O)[O-])c1ccccc1` (stereo not drawn): the MIC80 result with Nakaseomyces glabratus and in the assay on Candida albicans was “inactive” in each case.
In the assay on Nakaseomyces glabratus, `C/C(=N\NC(=O)c1ccc([N+](=O)[O-])cc1)C1C(=O)NC(=O)NC1=O` showed an MIC80 of 125 µg/mL (≈ 375 µM). The MIC80 result with Candida albicans was “inactive”.
On the same counts, the results for `O=C1NC(=O)C(C(=NNc2ccc(C(=O)O)cc2)C2C(=O)NC(=O)NC2=O)C(=O)N1` are 125 µg/mL (≈ 300 µM) and “inactive”.
In the case of `CN1C(=O)C(/C=N/c2ccccn2)C(=O)N(C)C1=O`, the MIC80 result in the assay on Nakaseomyces glabratus and in the assay on Candida albicans was “inactive” each time.
Turning to `CN1C(=O)C(/C=N/NS(=O)(=O)c2ccccc2)C(=O)N(C)C1=O`, the MIC80 result in the assay on Nakaseomyces glabratus and in the assay on Candida albicans was “inactive” each time.
Turning to `CN1C(=O)C(/C(=N/Nc2ccc([N+](=O)[O-])cc2[N+](=O)[O-])c2ccc(O)cc2)C(=O)N(C)C1=O`, the MIC80 result in the assay with Nakaseomyces glabratus and in the assay on Candida albicans was “inactive” each time.
`O=C1NC(=O)N(c2ccccc2)C(=O)/C1=C\c1ccc(O)cc1`: the MIC80 result in the assay on Nakaseomyces glabratus and with Candida albicans was “inactive” each time.
Consider `C/C(=N\Nc1ccc([N+](=O)[O-])cc1[N+](=O)[O-])C1C(=O)NC(=O)NC1=O`, for which the MIC80 result with Nakaseomyces glabratus and in the assay with Candida albicans was “inactive” each time.
Turning to `CCCCN1C(=O)NC(=O)C(/C(=N/Nc2ccc([N+](=O)[O-])cc2[N+](=O)[O-])c2ccccc2)C1=O` (stereo not drawn), the MIC80 result in the assay on Nakaseomyces glabratus and in the assay with Candida albicans was “inactive” throughout.
With `O=C1NC(=O)C(/C=N/c2nnc[nH]2)C(=O)N1`, the MIC80 entry in the assay on Nakaseomyces glabratus and in the assay with Candida albicans was “inactive” throughout.
